Data from ChEMBL document CHEMBL4765342, “Substituted benzothiophene and benzofuran derivatives as a novel class of bone morphogenetic Protein-2 upregulators: Synthesis, anti-osteoporosis efficacies in ovariectomized rats and a zebrafish model, and ADME properties” (Eur J Med Chem, 2020).
Blank lines part the entries; values can stand above or below the compound they belong to. Active and inactive are the calls of the source. The rule behind the calls is not given here.

How the values were obtained:
[1] = Toxicity in BALB/c mouse assessed as muscle spasm at 50 to 100 mg/kg, ig administered for 14 days; format: organism-based; settings: in vivo, po, 336 h, dose 50-100 mg/kg, time 14 day
Procedure, shortened: (§1)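 BALB/c mice, 10 per group, gavaged daily for 14 days at 50 or 100 mg/kg; blank control group included. Hair, behaviour and neurological signs (fremitus, convulsion, spasm, gait disturbance) were observed. At day 14, mice were weighed and given routine blood tests and serum biochemistry (ALT, AST, urea, creatinine; n = 10). Liver and kidney were examined on paraffin-embedded histology sections.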

[2] = Toxicity in BALB/c mouse assessed as convulsion at 50 to 100 mg/kg, ig administered for 14 days; format: organism-based; settings: in vivo, po, 336 h, dose 50-100 mg/kg, time 14 day; procedure, shortened: as §1
[3] = Toxicity in BALB/c mouse assessed as gait disturbance at 50 to 100 mg/kg, ig administered for 14 days; format: organism-based; settings: in vivo, po, 336 h, dose 50-100 mg/kg, time 14 day; procedure, shortened: as §1
[4] = Apparent permeability across apical to basolateral side in human Caco-2 cells at 10 uM incubated for 2 hrs LC-MS/MS analysis; format: ADME, cell-based; settings: Caco-2
Procedure, shortened: (§2)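 Caco-2 monolayers, apical to basolateral direction. Plates preincubated 30 min at 37 °C, then exposed to 10 µM compound for 2 h at 37 °C without shaking. Donor and receiver samples were quenched, centrifuged and measured by LC/MS/MS, in duplicate. Papp calculated from receiver concentration, area and time. Monolayer integrity checked by TEER and by Lucifer yellow leakage (30 min, 37 °C, ex 485/em 530 nm).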

[5] = Toxicity in BALB/c mouse assessed as inflammatory infiltration in liver at 50 to 100 mg/kg, ig administered for 14 days; format: organism-based; settings: in vivo, po, 336 h, dose 50-100 mg/kg, time 14 day; procedure, shortened: as §1
[6] = Solubility in PBS buffer at pH 7.4 assessed as precipitation of compound at 10000 nM; format: physicochemical; settings: pH 7.4, 10 µM
[7] = Permeability across apical to basolateral side in human Caco-2 cells assessed as transepithelial electrical resistance at 10 uM incubated for 2 hrs LC-MS/MS analysis; format: ADME, cell-based; settings: caco-2, 2 h; procedure, shortened: as §2
[8] = Solubility in PBS buffer at pH 7.4 assessed as precipitation of compound at 5000 nM; format: physicochemical; settings: pH 7.4, 5 µM
[9] = Toxicity in BALB/c mouse assessed as effect on liver megakaryocyte at 50 to 100 mg/kg, ig administered for 14 days; format: organism-based; settings: in vivo, po, 336 h, dose 50-100 mg/kg, time 14 day; procedure, shortened: as §1
[10] = Renal toxicity in BALB/c mouse assessed as effect on serum urea level at 50 to 100 mg/kg, ig administered for 14 days; format: organism-based; settings: in vivo, po, 336 h, dose 50-100 mg/kg, time 14 day; procedure, shortened: as §1
[11] = Toxicity in BALB/c mouse assessed as effect on hair at 50 to 100 mg/kg, ig administered for 14 days; format: organism-based; settings: in vivo, po, 336 h, dose 50-100 mg/kg, time 14 day; procedure, shortened: as §1
[12] = Toxicity in BALB/c mouse assessed as necrosis in renal tubular epithelial cells at 50 to 100 mg/kg, ig administered for 14 days; format: organism-based; settings: in vivo, po, 336 h, dose 50-100 mg/kg, time 14 day
Procedure, shortened: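 BALB/c mice, 10 per group: untreated blank group plus low (50 mg/kg) and high (100 mg/kg) dose groups, intragastric once daily for 14 days. Hair, behaviour and neurological signs monitored throughout. At day 14 mice were weighed and dissected. Kidney and liver tissue was fixed in 3 mm pieces, dehydrated through graded alcohol, cleared in xylene, embedded in paraffin, sectioned and examined histopathologically.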

[13] = Solubility in PBS buffer at pH 7.4 assessed as precipitation of compound at 2500 nM; format: physicochemical; settings: pH 7.4, 2.5 µM
[14] = Toxicity in BALB/c mouse assessed as fremitus at 50 to 100 mg/kg, ig administered for 14 days; format: organism-based; settings: in vivo, po, 336 h, dose 50-100 mg/kg, time 14 day; procedure, shortened: as §1
[15] = Hepatotoxicity in BALB/c mouse assessed as effect on serum ALT level at 50 to 100 mg/kg, ig administered for 14 days; format: toxicity, organism-based; settings: in vivo, po, 336 h, dose 50-100 mg/kg, time 14 day; procedure, shortened: as §1
[16] = Permeability across apical to basolateral side in human Caco-2 cells assessed as […] yellow leakage at 10 uM incubated for 2 hrs LC-MS/MS analysis; format: ADME, cell-based; settings: caco-2, 2 h; procedure, shortened: as §2
Rattus norvegicus [17] = assay: Antiosteoporotic activity in Sprague-Dawley rat model of OVX-induced bone loss assessed as increase in number of trabeculae at 30 mg/kg, ig administered for 3 months with 1 day break after 6 consecutive days administration; format: functional, organism-based
Procedure, shortened: (§3)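 Female SD rats given bilateral ovariectomy (sham: fat tissue removed instead), adapted 1 week beforehand; dosing began on postoperative day 10, n = 10 per group. Test drugs as 3 mg/mL suspension by gavage; raloxifene hydrochloride at 0.5 mg/mL. Controls got water. Tetracycline 30 mg/kg ip 16 and 3 days before euthanasia. Tibia stained sections give trabecular morphology and TBV%. BMD of L4-6 measured by densitometry under pentobarbital 45 mg/kg anaesthesia. Reported as mean ± SD.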

[18] = Toxicity in BALB/c mouse assessed as effect on behavioral change at 50 to 100 mg/kg, ig administered for 14 days; format: organism-based; settings: in vivo, po, 336 h, dose 50-100 mg/kg, time 14 day; procedure, shortened: as §1
[19] = Hepatotoxicity in BALB/c mouse assessed as effect on serum AST level at 50 to 100 mg/kg, ig administered for 14 days; format: toxicity, organism-based; settings: in vivo, po, 336 h, dose 50-100 mg/kg, time 14 day; procedure, shortened: as §1
[20] = Solubility in PBS buffer at pH 7.4 assessed as precipitation of compound at 625 nM; format: physicochemical; settings: pH 7.4, 0.625 µM
[21] = Toxicity in BALB/c mouse assessed as effect on body weight at 50 to 100 mg/kg, ig administered for 14 days; format: organism-based; settings: in vivo, po, 336 h, dose 50-100 mg/kg, time 14 day; procedure, shortened: as §1
Rattus norvegicus [22] = assay: Antiosteoporotic activity in Sprague-Dawley rat model of OVX-induced bone loss assessed as increase in thickness of trabeculae at 30 mg/kg, ig administered for 3 months with 1 day break after 6 consecutive days administration; format: functional, organism-based; procedure, shortened: as §3
[23] = Solubility in PBS buffer at pH 7.4 assessed as precipitation of compound at 156.25 nM; format: physicochemical; settings: pH 7.4, 0.15625 µM
[24] = Toxicity in BALB/c mouse assessed as hepatocyte nucleus mitosis at 50 to 100 mg/kg, ig administered for 14 days; format: organism-based; settings: in vivo, po, 336 h, dose 50-100 mg/kg, time 14 day; procedure, shortened: as §1
Rattus norvegicus [25] = assay: Antiosteoporotic activity in Sprague-Dawley rat model of OVX-induced bone loss assessed as increase in trabecular bone volume at 30 mg/kg, ig administered for 3 months with 1 day break after 6 consecutive days administration; format: functional, organism-based; procedure, shortened: as §3
[26] = Toxicity in BALB/c mouse assessed as hepatocyte necrotic foci at 50 to 100 mg/kg, ig administered for 14 days; format: organism-based; settings: in vivo, po, 336 h, dose 50-100 mg/kg, time 14 day; procedure, shortened: as §1
[27] = Solubility in PBS buffer at pH 7.4 assessed as precipitation of compound at 312.5 nM; format: physicochemical; settings: pH 7.4, 0.3125 µM
[28] = Renal toxicity in BALB/c mouse assessed as effect on serum creatinine level at 50 to 100 mg/kg, ig administered for 14 days; format: organism-based; settings: in vivo, po, 336 h, dose 50-100 mg/kg, time 14 day; procedure, shortened: as §1
Rattus norvegicus [29] = assay: Antiosteoporotic activity in Sprague-Dawley rat model of OVX-induced bone loss assessed as narrowed gap between trabeculae at 30 mg/kg, ig administered for 3 months with 1 day break after 6 consecutive days administration; format: functional, organism-based; procedure, shortened: as §3
Rattus norvegicus [30] = assay: Antiosteoporotic activity in Sprague-Dawley rat model of OVX-induced bone loss assessed as increase in trabecular bone mineral density at 30 mg/kg, ig administered for 3 months with 1 day break after 6 consecutive days administration; format: functional, organism-based; procedure, shortened: as §3
Rattus norvegicus [31] = assay: Antiosteoporotic activity in Sprague-Dawley rat model of OVX-induced bone loss assessed as narrowed gap between trabeculae at 5 mg/kg, ig administered for 3 months with 1 day break after 6 consecutive days administration; format: functional, organism-based; procedure, shortened: as §3
Rattus norvegicus [32] = assay: Antiosteoporotic activity in Sprague-Dawley rat model of OVX-induced bone loss assessed as increase in trabecular bone volume at 5 mg/kg, ig administered for 3 months with 1 day break after 6 consecutive days administration; format: functional, organism-based; procedure, shortened: as §3
Rattus norvegicus [33] = assay: Antiosteoporotic activity in Sprague-Dawley rat model of OVX-induced bone loss assessed as increase in thickness of trabeculae at 5 mg/kg, ig administered for 3 months with 1 day break after 6 consecutive days administration; format: functional, organism-based; procedure, shortened: as §3
Rattus norvegicus [34] = assay: Antiosteoporotic activity in Sprague-Dawley rat model of OVX-induced bone loss assessed as increase in number of trabeculae at 5 mg/kg, ig administered for 3 months with 1 day break after 6 consecutive days administration; format: functional, organism-based; procedure, shortened: as §3
Rattus norvegicus [35] = assay: Antiosteoporotic activity in Sprague-Dawley rat model of OVX-induced bone loss assessed as increase in trabecular bone mineral density at 5 mg/kg, ig administered for 3 months with 1 day break after 6 consecutive days administration; format: functional, organism-based; procedure, shortened: as §3

- Papp A→B at 2 h, 10 µM [4]: < 0.00247 ×10⁻⁶ cm/s
- solubility [6]: Insoluble
- Activity [7]: 373 Ω·cm²
- solubility [8]: Insoluble
- solubility [13]: Insoluble
- Activity [16]: 0.152%
- solubility [20]: Soluble
- solubility [23]: Soluble
- solubility [27]: Soluble
SMILES: CCOC(=O)c1cc2ccc(OC)cc2o1
- Activity [1]: Non-Toxic
- Activity [2]: Non-Toxic
- Activity [3]: Non-Toxic
- Activity [5]: Toxic
- Activity [9]: Toxic
- Activity [10]: Non-Toxic
- Activity [11]: Non-Toxic
- Activity [12]: Toxic
- Activity [14]: Non-Toxic
- Activity [15]: Non-Toxic
- Activity (Rattus norvegicus [17]): Active
- Activity [18]: Non-Toxic
- Activity [19]: Non-Toxic
- Activity [21]: Non-Toxic
- Activity (Rattus norvegicus [22]): Active
- Activity [24]: Toxic
- Activity (Rattus norvegicus [25]): Active
- Activity [26]: Toxic
- Activity [28]: Non-Toxic
- Activity (Rattus norvegicus [29]): Active
- Activity (Rattus norvegicus [30]): Active

SMILES: O=C(c1ccc(OCCN2CCCCC2)cc1)c1c(-c2ccc(O)cc2)sc2cc(O)ccc12
- Activity (Rattus norvegicus [31]): Active
- Activity (Rattus norvegicus [32]): Active
- Activity (Rattus norvegicus [33]): Active
- Activity (Rattus norvegicus [34]): Active
- Activity (Rattus norvegicus [35]): Active
